# ChEMBL document CHEMBL2346503, “Synthesis and evaluation of novel (18)F-labeled spirocyclic piperidine derivatives as σ1 receptor ligands for positron emission tomography imaging” (J Med Chem, 2013)
# Assays:
# [1] = tested on: Nucleic Acid; experiment: Ratio of drug uptake in Sprague-Dawley rat temporal cortex auditory area to cerebellum at 12.2 MBq, iv after 60 mins by autoradiography; type: ADME, organism-based; settings: in vivo, 1 h
# [2] = Drug uptake in Sprague-Dawley rat paramedian lobule at 12.2 MBq, iv after 60 mins by autoradiography; type: ADME, organism-based; settings: in vivo, 1 h
# Method in brief: (§1)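 [¹⁸F]-labelled tracer (0.2 mL, 12.2 MBq) given intravenously to conscious Sprague-Dawley rats (n = 3). Each rat was killed by cervical dislocation 60 min after injection. The brain was removed and frozen in liquid nitrogen, and 20 μm coronal sections were cut on a cryostat for ex vivo autoradiography of regional radioactivity.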
# [3] = tested on: Thalamus; experiment: Biodistribution in Sprague-Dawley rat thalamus at 23 MBq, iv after 60 mins by microPET imaging/CT study; type: ADME, organism-based; settings: in vivo, 1 h
# Method in brief: (§2)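 Sprague-Dawley rats under isoflurane (1.5–2.5%) in oxygen received 23 MBq radiotracer (0.2 mL saline) via tail vein. Blocking animals were pre-injected with haloperidol (0.2 mL, 1 mg/kg) 5 min before the tracer. MicroPET emission was acquired for 30 min starting 60 min post-injection, followed by a 5 min CT scan; images were summed over 60–90 min.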
# [4] = tested on: Cerebellum; experiment: Biodistribution in Sprague-Dawley rat cerebellum at 23 MBq, iv after 60 mins by microPET imaging/CT study in presence of haloperidol; type: ADME, organism-based; settings: in vivo, 1 h; method in brief: as §2
# [5] = tested on: Rattus norvegicus; experiment: Biodistribution in Sprague-Dawley rat olfactory bulb at 23 MBq, iv after 60 mins by microPET imaging/CT study in presence of haloperidol; type: ADME, organism-based; settings: in vivo, 1 h; method in brief: as §2
# [6] = Drug uptake in Sprague-Dawley rat lateral ventricle at 12.2 MBq, iv after 60 mins by autoradiography; type: ADME, organism-based; settings: in vivo, 1 h; method in brief: as §1
# [7] = tested on: Heart; experiment: Biodistribution in ICR mouse heart assessed as reduction in radiotracer uptake at 370 kBq, iv after 60 minutes by gamma-counting analysis in presence of SA4503 relative to control; type: ADME, organism-based; parameters: scale not given: the % may be the effect or the level left; settings: in vivo, 1 h
# Method in brief: (§3)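 Male ICR mice got saline or SA4503 (0.1 mL; 2, 5, 10 or 2.2 μmol/kg) via tail vein 5 min before 370 kBq tracer (0.1 mL) iv. They were decapitated at 60 min and tissues γ-counted. Percent change was taken against saline controls, with two-tailed Student's t test, p ≤ 0.05.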
# [8] = tested on: Brain; experiment: Biodistribution in ICR mouse brain assessed as reduction in radiotracer uptake at 370 kBq, iv after 60 minutes by gamma-counting analysis in presence of haloperidol; type: ADME, organism-based; settings: in vivo, 1 h
# Method in brief: (§4)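 Male ICR mice got saline or a blocker (haloperidol, (S)-(−)-raclopride, fluvoxamine or tamoxifen; 0.1 mL, 2.2 μmol/kg) via tail vein 5 min before 370 kBq tracer iv. Brain was γ-counted at 60 min and compared with saline controls by two-tailed Student's t test, p ≤ 0.05.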
# [9] = Drug uptake in Sprague-Dawley rat white matter at 12.2 MBq, iv after 60 mins by autoradiography; type: ADME, organism-based; settings: in vivo, 1 h; method in brief: as §1
# [10] = tested on: Spleen; experiment: Biodistribution in ICR mouse spleen assessed as reduction in radiotracer uptake at 370 kBq, iv after 60 minutes by gamma-counting analysis in presence of SA4503 relative to control; type: ADME, organism-based; parameters: scale not given: the % may be the effect or the level left; settings: in vivo, 1 h
# Method in brief: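 Male ICR mice were given saline or SA4503 (0.1 mL; 2, 5 or 10 μmol/kg) via tail vein 5 min before [18F]radiotracer (370 kBq, 0.1 mL, iv). Killed at 60 min. Organs were gamma-counted as % ID/g and reduction was computed versus saline controls. Two-tailed independent Student's t test, p ≤ 0.05.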
# [11] = tested on: Midbrain; experiment: Biodistribution in Sprague-Dawley rat midbrain at 23 MBq, iv after 60 mins by microPET imaging/CT study in presence of haloperidol; type: ADME, organism-based; settings: in vivo, 1 h; method in brief: as §2
# [12] = tested on: Kidney; experiment: Biodistribution in ICR mouse kidney assessed as reduction in radiotracer uptake at 370 kBq, iv after 60 minutes by gamma-counting analysis in presence of SA4503 relative to control; type: ADME, organism-based; parameters: scale not given: the % may be the effect or the level left; settings: in vivo, 1 h; method in brief: as §3
# [13] = tested on: Nucleic Acid; experiment: Ratio of drug uptake in Sprague-Dawley rat frontal cortex to cerebellum at 12.2 MBq, iv after 60 mins by autoradiography; type: ADME, organism-based; settings: in vivo, 1 h
# [14] = tested on: Brain; experiment: Biodistribution in ICR mouse brain assessed as reduction in radiotracer uptake at 370 kBq, iv after 60 minutes by gamma-counting analysis in presence of tamoxifen; type: ADME, organism-based; settings: in vivo, 1 h; method in brief: as §4
# [15] = tested on: Lung; experiment: Biodistribution in ICR mouse lung assessed as reduction in radiotracer uptake at 370 kBq, iv after 60 minutes by gamma-counting analysis in presence of SA4503 relative to control; type: ADME, organism-based; parameters: scale not given: the % may be the effect or the level left; settings: in vivo, 1 h; method in brief: as §3
# [16] = tested on: Nucleic Acid; experiment: Ratio of drug uptake in Sprague-Dawley rat interior coliculus to cerebellum at 12.2 MBq, iv after 60 mins by autoradiography; type: ADME, organism-based; settings: in vivo, 1 h
# [17] = tested on: Brain; experiment: Biodistribution in ICR mouse brain assessed as reduction in radiotracer uptake at 370 kBq, iv after 60 minutes by gamma-counting analysis in presence of SA4503 relative to control; type: ADME, organism-based; parameters: scale not given: the % may be the effect or the level left; settings: in vivo, 1 h; method in brief: as §3
# [18] = tested on: Brain; experiment: Metabolic stability in ICR mouse brain at 18.5 MBq, iv after 30 mins by HPLC analysis; type: ADME, organism-based; settings: in vivo, 0.5 h
# Method in brief: (§5)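 Male ICR mice given radiotracer iv (18.5 MBq, 0.2 mL), killed at 30 min. Brain and liver were homogenized in ice-cold PBS (0.01 M, pH 7.4) and extracted with ice-cold MeCN. Supernatants were filtered, concentrated and analysed by radio-HPLC on a C18 column, acetonitrile/water with 0.1% TFA (45:55), 1 mL/min.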
# [19] = tested on: Midbrain; experiment: Biodistribution in Sprague-Dawley rat midbrain at 23 MBq, iv after 60 mins by microPET imaging/CT study; type: ADME, organism-based; settings: in vivo, 1 h; method in brief: as §2
# [20] = tested on: Rattus norvegicus; experiment: Biodistribution in Sprague-Dawley rat internal capsule at 23 MBq, iv after 60 mins by microPET imaging/CT study; type: ADME, organism-based; settings: in vivo, 1 h; method in brief: as §2
# [21] = tested on: Cortex; experiment: Biodistribution in Sprague-Dawley rat cortex at 23 MBq, iv after 60 mins by microPET imaging/CT study; type: ADME, organism-based; settings: in vivo, 1 h; method in brief: as §2
# [22] = tested on: Brain; experiment: Biodistribution in ICR mouse brain assessed as reduction in radiotracer uptake at 370 kBq, iv after 60 minutes by gamma-counting analysis in presence of fluvoxamine; type: ADME, organism-based; settings: in vivo, 1 h; method in brief: as §4
# [23] = tested on: Hippocampus; experiment: Drug uptake in Sprague-Dawley rat hippocampus at 12.2 MBq, iv after 60 mins by autoradiography; type: ADME, organism-based; settings: in vivo, 1 h; method in brief: as §1
# [24] = tested on: Rattus norvegicus; experiment: Biodistribution in Sprague-Dawley rat pontine reticular nucleus at 23 MBq, iv after 60 mins by microPET imaging/CT study; type: ADME, organism-based; settings: in vivo, 1 h; method in brief: as §2
# [25] = tested on: Liver; experiment: Metabolic stability in ICR mouse liver assessed as retention time at 18.5 MBq, iv by HPLC analysis; type: ADME, organism-based; settings: in vivo; method in brief: as §5
# [26] = tested on: Cortex; experiment: Drug uptake in Sprague-Dawley rat visual cortex at 12.2 MBq, iv after 60 mins by autoradiography; type: ADME, organism-based; settings: in vivo, 1 h; method in brief: as §1
# [27] = tested on: Nucleic Acid; experiment: Ratio of drug uptake in Sprague-Dawley rat hippocampus to cerebellum at 12.2 MBq, iv after 60 mins by autoradiography; type: ADME, organism-based; settings: in vivo, 1 h
# [28] = Chemical stability of the compound at room temperature up to 4 hrs; type: physicochemical
# Method in brief: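 Radiotracer (3.7 MBq in 100 μL water) was added to 1 mL of 80% ethanol or 0.9% NaCl and held at room temperature for 4 h. Radiochemical purity was checked by HPLC at 1, 2 and 4 h.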
# [29] = tested on: Brain; experiment: Biodistribution in ICR mouse brain assessed as reduction in radiotracer uptake at 370 kBq, iv after 60 minutes by gamma-counting analysis in presence of (S)-(-)raclopride; type: ADME, organism-based; settings: in vivo, 1 h; method in brief: as §4
# [30] = tested on: Cortex; experiment: Drug uptake in Sprague-Dawley rat temporal cortex auditory area at 12.2 MBq, iv after 60 mins by autoradiography; type: ADME, organism-based; settings: in vivo, 1 h; method in brief: as §1
structure (smiles),measurement,setting,value
[18F]CCOc1ccc(CN2CCC3(CC2)OCc2ccccc23)cc1,Ratio,[1],1.9
same,Drug uptake,[2],Active
same,Drug uptake,[3],Active
same,Drug uptake,[4],Active
same,Drug uptake,[5],Active
same,Drug uptake,[6],Active
same,Activity,[7],60%
same,Drug uptake,[8],Active
same,Drug uptake,[9],Active
same,Activity,[10],29%
same,Drug uptake,[11],Active
same,Activity,[12],57%
same,Ratio,[13],1.5
same,Drug uptake,[14],Active
same,Activity,[15],71%
same,Ratio,[16],1.3
same,Activity,[17],46%
same,Stability,[18],Stable
same,Drug uptake,[19],Active
same,Drug uptake,[20],Active
same,Drug uptake,[21],Active
same,Drug uptake,[22],Active
same,Drug uptake,[23],Active
same,Drug uptake,[24],Active
same,Retention_time,[25],7.72 min
same,Drug uptake,[26],Active
same,Ratio,[27],1.22
same,Stability,[28],Stable
same,Drug uptake,[29],Active
same,Drug uptake,[30],Active
